High-throughput results from PubChem.
CSC inhib – cancer stem cell inhibition; hit rate 1.1% among 300,000; cancer stem cell-like cells viability, luminescence; inhibition, % at 7.5 µM; in the data active means inhibition above about 75%; tested in HMLE shEcad cells
Beta cell apopt – beta cell apoptosis inhibition | INS-1E cytokine-induced death, ATP luminescence, 48 h; percent of positive-control rescue, neutral wells zero | protection from apoptosis, % (test concentration not listed) | hit rate 0.8% among 300,000 | AID 435005;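 active means Every replicate reaches about 75%, or at least half do and their mean reaches it too, limit read from the data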;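 further: higher means more ATP so stronger rescue from cytokine killing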
T cruzi inh – T. cruzi replication inhibition; T. cruzi beta-gal in NIH3T3, luminescence, 90 h; hit rate 1.4% among 300,000; inhibition, % (no concentration beside the values);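 active means mean inhibition across valid replicates above about 55%, limit read from the data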;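 further: signal also drops with host cell toxicity which is not excluded here; higher percent means less beta-gal luminescence so fewer parasites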
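compound dosing = single 50 nL compound addition per well in DMSO | material = NIH/3T3 host cells with β-galactosidase reporter T. cruzi | input = 5,000 host fibroblasts per well | timing = ≥90 h infection period, 3 h prior cell attachment | read-out basis = percent inhibition of parasite-derived β-gal signal | detection = GalScreen β-gal luminescence, detergent lysis, 60 min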
SKKanGAS inh – inhibitors of SKKanGAS S. pyogenes growth in kanamycin (SK-promoter or general growth effect) | BacTiter-Glo, 6 h | inhibition, % at 7.5 µM | hit rate 1.3% among 300,000 | AID 1662;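 active means mean replicate score, as percent of positive control median, at least 50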;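 further: strain carries kanamycin resistance gene driven by streptokinase promoter and grows in 40 µg/ml kanamycin; loss of luminescence reflects streptokinase promoter inhibition or plain growth inhibition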
Calb FLC – affects C. albicans growth with fluconazole; C. albicans CaCi-2 (fluconazole-resistant clinical isolate) + fluconazole, Alamar Blue growth, 48 h; growth inhibition, % (test concentration not listed); hit rate 0.57% among 300,000; AID 1979;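 active means growth inhibition above about 58% in most replicates, limit read from the data, passing the limit was not always enough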;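 further: all wells also contain fluconazole at 8 µg/ml as a sub-toxic cotreatment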
Mdm2 MdmX PPI – human Mdm2/MdmX binding inhibition; O15151+Q00987; SaOS-2 split-luciferase Mdm2/MdmX complementation, luminescence; inhibition, % at 8 µM; hit rate 3% among 330,000;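 active means inhibition of at least 50% at 8 µM in the primary screen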
Target sequence (O15151 whole entry, looked up): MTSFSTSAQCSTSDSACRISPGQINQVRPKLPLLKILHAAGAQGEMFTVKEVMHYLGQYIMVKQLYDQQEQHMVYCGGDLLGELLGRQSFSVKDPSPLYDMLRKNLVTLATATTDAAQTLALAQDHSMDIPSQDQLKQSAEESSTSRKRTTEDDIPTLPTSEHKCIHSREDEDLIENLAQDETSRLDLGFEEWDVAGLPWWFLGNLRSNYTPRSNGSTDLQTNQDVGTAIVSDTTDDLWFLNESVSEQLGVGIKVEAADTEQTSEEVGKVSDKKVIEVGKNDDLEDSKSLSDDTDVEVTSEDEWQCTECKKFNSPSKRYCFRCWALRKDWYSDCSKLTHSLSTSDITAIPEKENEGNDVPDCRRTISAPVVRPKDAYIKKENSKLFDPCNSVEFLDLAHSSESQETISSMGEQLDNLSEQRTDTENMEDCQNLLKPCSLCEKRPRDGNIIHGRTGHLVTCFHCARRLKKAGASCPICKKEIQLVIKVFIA
Target sequence (Q00987 whole entry, looked up): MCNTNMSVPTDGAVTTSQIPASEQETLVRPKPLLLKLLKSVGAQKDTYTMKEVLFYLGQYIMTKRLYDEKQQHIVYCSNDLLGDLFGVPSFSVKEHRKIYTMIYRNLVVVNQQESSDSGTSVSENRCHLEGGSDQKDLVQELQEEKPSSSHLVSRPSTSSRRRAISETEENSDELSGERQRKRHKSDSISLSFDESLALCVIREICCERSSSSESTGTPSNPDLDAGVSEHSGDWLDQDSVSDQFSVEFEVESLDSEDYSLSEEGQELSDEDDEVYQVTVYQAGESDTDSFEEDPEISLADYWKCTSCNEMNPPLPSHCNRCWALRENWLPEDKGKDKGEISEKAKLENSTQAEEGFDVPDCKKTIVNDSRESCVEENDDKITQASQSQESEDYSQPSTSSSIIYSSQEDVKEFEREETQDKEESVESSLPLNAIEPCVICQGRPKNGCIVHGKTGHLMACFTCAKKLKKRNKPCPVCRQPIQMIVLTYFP
Mdm2-MdmX conf – human Mdm2/MdmX binding inhibition, confirmed | hit rate 55% among 10,000 | shares compounds with Mdm2 MdmX PPI | inhibition, % at 8 µM | AID 489028 | luminescent assay; in the data active means inhibition above about 40%
Full FLuc ctr – counter-screen for Mdm2/MdmX inhibitors: full-length luciferase. shares compounds with Mdm2 MdmX PPI. SaOS-2 full-length luciferase counterscreen, luminescence. inhibition, % at 8 µM. hit rate 77% among 6,200;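 active means mean inhibition at 8 µM reaching about 37%, which flags the compound as non-specific, limit read from the data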;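 further: p53-null SaOS-2 cells with luciferase driven by a doxycycline-inducible promoter; compound on cells about two nights before reading with doxycycline added after day one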
Numbers stand for hits; i = inactive; ? = inconclusive; nt = no result shown; + = active, no number. In the library only some 5.7% were active in any assay of this set; here they are far more common.

SMILES | CSC inhib | Beta cell apopt | T cruzi inh | SKKanGAS inh | Calb FLC | Mdm2 MdmX PPI | Mdm2-MdmX conf | Full FLuc ctr
O=C(C[C@H]1C[C@H](C(=O)N2CCOCC2)[C@@]2(CCC3CCCC3)c3[nH]c4cc(-c5ccco5)ccc4c3CCN2C1=O)NCCc1ccccn1 | nt | nt | nt | nt | nt | 81 | i | nt
Cc1ccc2c(c1)Oc1ccc(NC(=O)CCl)cc1C(=O)N2 | i | i | i | i | i | 91.7 | 86.8 | 53.7
CCOc1ccc(-c2noc(CCC(=O)NCC3CCCO3)n2)cc1OC (stereo not given) | nt | i | i | i | i | i | nt | nt
CCOC(=O)CSC1=C(C#N)C(c2ccc(C)o2)CC(=O)N1 (stereo not given) | i | i | i | i | i | 64.7 | 52.0 | 73.0
O=C(COC(=O)c1cc[n+]([O-])cc1)Nc1cc([N+](=O)[O-])ccc1Cl | i | i | i | i | i | i | nt | nt
Cc1cc(Cl)n2nc(C)c(-c3ccc(Cl)cc3)c2n1 | i | i | nt | nt | 112.8 | 90.9 | 52.4 | i
C=CC[C@@H](Cc1ccc(F)cc1)C(=O)OC[C@@H]1CCCN1C(=O)[C@H](CC=C)CC(=O)NCCO | i | i | nt | nt | nt | i | nt | nt
COC(=O)c1cc(=O)n(CCc2ccc(OC)c(OC)c2)c(=Nc2ccc(F)c(Cl)c2)s1 | 110 | i | i | i | i | 84 | i | nt
CCC(O)c1nc2ccccc2n1CCc1ccccc1 (stereo not given) | i | i | i | i | i | i | nt | nt
Cc1ccc(CS(=O)Cc2ccc(C(=O)NC3CCC(C)CC3)o2)cc1 (stereo not given) | i | i | i | i | i | i | nt | nt
CC1=Nc2cc(C(=O)N3CCCC3)ccc2Sc2c(C)ccc(C)c21 | i | i | i | i | i | 89.7 | 66.7 | i
CN(CC(=O)Nc1c(Cl)cccc1Cl)C(=O)c1ccc2ccccc2n1 | nt | nt | nt | nt | nt | i | nt | nt
Cc1cc(N2CCOCC2)ccc1/C=C1\NC(=O)N(Cc2ccccc2F)C1=O | i | i | i | i | i | 71.1 | i | nt
CC(C)OCCCN(C)C1CCN(S(=O)(=O)c2ccc(-c3cc(C(F)(F)F)no3)s2)CC1 | i | i | i | i | i | 50.4 | i | nt
COc1ccc(S(=O)(=O)Nc2c(C(=O)O)[nH]c3ccc(OC)cc23)cc1 | i | i | i | i | nt | i | nt | nt
COc1ccc(CCn2c(=S)[nH]c3ccc(N4CCOCC4)cc3c2=O)cc1OC | i | i | i | i | i | i | nt | nt
Cc1cc(NC(=O)CN2C(=O)NC3(CCC(C)CC3)C2=O)no1 (stereo not given) | i | i | i | i | i | nt | nt | nt
Cc1ccccc1CNC(=O)C1CCCN(c2nnc(C)c3c(C)n(-c4ccccc4)nc23)C1 (stereo not given) | i | i | i | i | i | i | nt | nt
CC(C)(C)c1ccc(CN2N=Nc3ccccc3S2(=O)=O)cc1 | i | i | i | i | i | 67 | 47 | 59
CNC(=O)N(C1=NCC(C)S1)c1ccc(F)cc1F (stereo not given) | i | i | i | i | i | i | nt | nt
O=C(N/N=C/c1cc([N+](=O)[O-])ccc1O)C1CCCCC1 | i | i | i | i | i | i | nt | nt
COc1ccc(/C=N/n2c(=O)[nH]c3c([nH]c4ccc(Br)cc43)c2=O)cc1CN1CCOCC1 | i | i | i | i | i | i | nt | nt
O=C(CN1CC[n+]2c(-c3ccccc3)csc21)c1ccc(Br)cc1 | i | i | i | i | i | i | nt | nt
Cc1cnc(NC(=O)CCCc2nc3ccccc3s2)s1 | i | i | i | i | i | 89.8 | 59.1 | 54.0
CCC(=O)c1ccccc1OCCN1CCN(Cc2ccccc2)CC1 | i | i | i | i | i | i | nt | nt
SMILES | CSC inhib | Beta cell apopt | T cruzi inh | SKKanGAS inh | Calb FLC | Mdm2 MdmX PPI | Mdm2-MdmX conf | Full FLuc ctr
COc1ccc(-c2nn(-c3ccccc3)cc2C(=O)N/N=C/c2ccc([N+](=O)[O-])o2)cc1 | i | i | 90.2 | i | i | 58.4 | 52.8 | 52.3
CC1(C)C(=O)Nc2ccccc2N1C(=O)Cn1ncc(Cl)c(Cl)c1=O | ? | i | 54.6 | i | i | 100.4 | 91.2 | 39.9
Cc1cc(NC(=O)c2c(F)cccc2F)n(-c2nc3ccccc3[nH]2)n1 | i | i | i | i | i | 53.4 | i | nt
COc1ccc(C(=O)/C=C/Nc2cc(C)ccn2)cc1 | i | i | i | i | i | i | nt | nt
O=C1Nc2ccccc2/C1=C/C(=O)c1cccs1 | 83 | i | i | i | i | 64 | i | nt
O=C(C1=C[C@@H](c2csc3ccccc23)C[C@@H](OCc2ccc(CO)cc2)O1)N1CCN(Cc2ccc3c(c2)OCO3)CC1 | i | i | i | i | i | 53.5 | 46.1 | 53.1
CCOC(=O)/C(C#N)=C/c1cc(C)n(-c2ccccc2)c1C | i | i | i | i | i | 52 | 66 | 170
O=C1ON=C(c2ccccc2)/C1=C/c1ccc(O)c(O)c1 | i | i | i | i | i | i | nt | nt
COC(=O)CCc1c(C)c(C(=O)c2cc(OC)c(OC)c(OC)c2)c2ccccn12 | i | i | i | i | i | i | nt | nt
CC1=NN(c2ccccc2)C(=O)/C1=C\C=C1/N(C)c2ccccc2C1(C)C | i | i | i | i | i | i | nt | nt
COc1ccc(C(=O)/C=C2/C(=O)Nc3ccccc32)cc1OC | i | i | i | i | i | i | nt | nt
COc1ccc(-c2csc3ncnc(N4CCN(S(=O)(=O)c5cccc(C(F)(F)F)c5)CC4)c23)cc1 | i | nt | i | i | i | i | nt | nt
O=C1C=C(c2ccoc2)N2CCC[C@H]2C1 | i | i | nt | nt | nt | i | nt | nt
O=C(/C=C\c1ccco1)Nc1cc([N+](=O)[O-])ccc1F | nt | i | i | i | i | 59 | 58 | 124
COc1ccc(-n2nc3c(N4CCC(C(=O)NCCc5ccco5)CC4)nnc(C)c3c2C)cc1 | i | i | i | i | i | i | nt | nt
COc1cccc(-n2nnnc2SCC(=O)Nc2ccc3c(c2)OCCO3)c1 | i | i | i | i | nt | 79.2 | i | nt
O=[N+]([O-])c1cccc(-c2n[nH]c(=S)n2-c2ccccc2)c1 | i | i | i | i | i | i | nt | nt
O=C1COc2ccc(C(=O)CSc3nc4ccccc4c(=O)n3-c3ccc(Cl)c(Cl)c3)cc2N1 | i | i | i | i | i | 98 | i | nt
N=c1c2c(ncn1CCCO)Oc1ccc3ccccc3c1C2c1ccccc1 (stereo not given) | i | 111.0 | i | i | i | 57.9 | i | nt
O=C(CCC(=O)N1CCN(c2ccc(O)cc2)CC1)c1cccs1 | i | i | i | i | i | i | nt | nt
COc1ccc(/C=C/C(=O)Nc2sc(Cc3ccccc3)c(C)c2C(N)=O)cc1 | i | i | i | i | i | 63.9 | i | 114.5
CCOC(=O)c1sc(Nc2ccc(F)cc2)nc1C | i | i | i | i | i | i | nt | nt
COc1ccc(OC)c(C(=O)/C=C/c2cccnc2)c1 | i | i | i | i | i | 68 | i | 56
CCc1ccccc1N1C(=O)C(Cl)=C(N2CCOCC2)C1=O | i | i | i | i | i | i | nt | nt
